Holding throughout (format): functional
For test [1], the system named is Paracentrotus lividus. Nature of the test: Antiproliferative activity against sea urchin embryo assessed as cleavage alteration after 10 to 15 mins fertilization 45 to 60 mins before first mitotic cycle completion. The method in brief: (§1)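 Phenotypic in vivo assay on fertilized sea urchin eggs, scored for cleavage alteration or arrest. Reported value is the effective threshold concentration (EC), from duplicate measurements.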

Test [2] concerns Paracentrotus lividus. Put plainly: Antiproliferative activity against sea urchin embryo assessed as cleavage arrest after 10 to 15 mins fertilization 45 to 60 mins before first mitotic cycle completion. The method in brief:
as §1

The test system of test [3] is Paracentrotus lividus. Nature of the test: tubulin-destabilizing activity in sea urchin embryo assessed as embryo spinning treated immediately 8 to 10 hrs after fertilization. The procedure, abridged:
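Free-swimming sea urchin blastulae were treated and monitored for behavioural change. Reported value is the effective threshold concentration (EC), from duplicate measurements.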

Turning to `COc1ccc(C(=O)c2cc3c(c(OC)c2OC)OCO3)cc1O`, the results for the EC with Paracentrotus lividus [1], in the test on Paracentrotus lividus [2] and with Paracentrotus lividus [3] were 1 µM, 4 µM and above 5 µM, respectively.

For the compound `COc1ccc(C(=O)c2cc(OC)c3c(c2OC)OCO3)cc1O`, the EC was 2 µM in the test with Paracentrotus lividus [1], above 4 µM with Paracentrotus lividus [2] and above 5 µM with Paracentrotus lividus [3].

Turning to `COc1ccc(C(=O)c2cc(OC)c3c(c2)OCO3)cc1O`, the values for the EC in the test with Paracentrotus lividus [1], in the test on Paracentrotus lividus [2] and in the test on Paracentrotus lividus [3] were 0.001 µM, 0.01 µM and 0.1 µM, respectively.

In the case of `COc1ccc(C(=O)c2cc(OC)c(OC)c(OC)c2OC)cc1O`, the EC was 2 µM in the test on Paracentrotus lividus [1], above 4 µM in the test on Paracentrotus lividus [2] and above 5 µM with Paracentrotus lividus [3].

Turning to `COc1ccc(C(=O)c2ccc3c(c2)OCCO3)cc1O`, the values for the EC with Paracentrotus lividus [1], with Paracentrotus lividus [2] and with Paracentrotus lividus [3] were 0.1 µM, 0.2 µM and above 5 µM, respectively.

As to `COc1ccc(C(=O)c2ccc3c(c2)OCCO3)cc1`, the EC is 0.5 µM in the test with Paracentrotus lividus [1], 1 µM in the test with Paracentrotus lividus [2] and above 5 µM in the test with Paracentrotus lividus [3].

For `COc1ccc(/C=C\c2cc(OC)c(OC)c(OC)c2)cc1O` [COMBRETASTATIN A4], the values for the EC in the test with Paracentrotus lividus [1], in the test with Paracentrotus lividus [2] and in the test with Paracentrotus lividus [3] were 0.002 µM, 0.01 µM and 0.05 µM, respectively.

Take `COc1ccc(/C=C\c2cc(OC)c3c(c2)OCO3)cc1O` [Combretastatin A-2]: the figures for the EC in the test with Paracentrotus lividus [1], in the test on Paracentrotus lividus [2] and with Paracentrotus lividus [3] were 0.002 µM, 0.01 µM and 0.05 µM, respectively.

Take `COc1ccc(C(=O)c2cc(OC)c(OC)c(OC)c2)cc1O` [PHENSTATIN]: the EC with Paracentrotus lividus [1] amounted to 0.01 µM; in the test with Paracentrotus lividus [2] it was 0.05 µM; in the test with Paracentrotus lividus [3], 0.5 µM.

For the origin of these results see ChEMBL document CHEMBL1681762, “Application of plant allylpolyalkoxybenzenes in synthesis of antimitotic phenstatin analogues” (2011).
